The source of these data is ChEMBL document CHEMBL3414503, “Distinct novel quinazolinone exhibits selective inhibition in MGC-803 cancer cells by dictating mutant p53 function” (Eur J Med Chem, 2015).

The subject of experiment [1] is A-375. As to the kind of experiment: Cytotoxicity against human A375 cells assessed as cell viability after 48 hrs by MTT assay. The class given is functional, cell-based. As to conditions: A-375, 48 h. The procedure, abridged:
(§1)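 Cells were trypsinized, seeded in 96-well plates at 2 × 10³ cells/well and grown for 24 h. Medium was then replaced with compound solutions (in DMSO, range from 0.1) for 48 h, and viability was read by MTT. Cancer lines were grown in RPMI 1640 + 10% FCS. IC50 from 3 independent experiments, each in triplicate.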

Experiment [2] deals with HepG2. In words: Cytotoxicity against human HepG2 cells assessed as cell viability after 48 hrs by MTT assay. The class given is functional, cell-based. As to conditions: HepG2, 48 h. In a few lines: as §1
A general note: Formazan colour is commonly taken as a measure of viable cells.

In experiment [3] the test system is NCI-H460. In words: Cytotoxicity against human NCI-H460 cells assessed as cell viability after 48 hrs by MTT assay. The class given is functional, cell-based. As to conditions: NCI-H460, 48 h. In a few lines: as §1
The subject of experiment [4] is MGC-803. In words: Cytotoxicity against human MGC803 cells assessed as cell viability after 48 hrs by MTT assay. The class given is functional, cell-based. The note with it: MGC-803, 48 h. The procedure, abridged: as §1
Experiment [5] has as its system MGC-803. As to the kind of experiment: Cell cycle arrest in human MGC803 cells assessed as accumulation at sub G1 phase at 1 uM after 48 hrs by propidium iodide staining-based FACS analysis relative to control. The class given is functional.
Experiment [6] concerns MGC-803. As to the kind of experiment: Cell cycle arrest in human MGC803 cells assessed as accumulation at G0/G1 phase at 1 uM after 48 hrs by propidium iodide staining-based FACS analysis relative to control. The class given is functional. On the technique in general: Flow cytometry measures light scatter and fluorescence of single cells or particles in a stream.
In experiment [7] the test system is MGC-803. As to the kind of experiment: Cell cycle arrest in human MGC803 cells assessed as accumulation at S phase at 1 uM after 48 hrs by propidium iodide staining-based FACS analysis relative to control. The class given is functional.
Experiment [8] relates to MGC-803. As to the kind of experiment: Cell cycle arrest in human MGC803 cells assessed as accumulation at G2/M phase at 1 uM after 48 hrs by propidium iodide staining-based FACS analysis relative to control. The class given is functional.
In experiment [9] the test system is MGC-803. In words: Cell cycle arrest in human MGC803 cells assessed as accumulation at sub G1 phase at 10 uM after 48 hrs by propidium iodide staining-based FACS analysis relative to control. The class given is functional.
Experiment [10] has as its system MGC-803. As to the kind of experiment: Cell cycle arrest in human MGC803 cells assessed as accumulation at G0/G1 phase at 10 uM after 48 hrs by propidium iodide staining-based FACS analysis relative to control. The class given is functional.
Experiment [11] concerns MGC-803. In words: Cell cycle arrest in human MGC803 cells assessed as accumulation at S phase at 10 uM after 48 hrs by propidium iodide staining-based FACS analysis relative to control. The class given is functional.
The subject of experiment [12] is MGC-803. As to the kind of experiment: Cell cycle arrest in human MGC803 cells assessed as accumulation at G2/M phase at 10 uM after 48 hrs by propidium iodide staining-based FACS analysis relative to control. The class given is functional.

`COc1cc2nc(/C=C/c3ccc4c(c3)OCO4)n(CCCN(C)C)c(=O)c2cc1OC`: the IC50 in experiment [1] was greater than 20 µM.
Turning to `CCCCn1c(/C=C/c2ccc(Cl)cc2)nc2ccccc2c1=O`, the half-maximal inhibitory concentration (IC50) in experiment [2], in [3], in [4] and in experiment [1] was greater than 20 µM each time.
Take `CCCCn1c(/C=C/c2ccc3c(c2)OCO3)nc2ccccc2c1=O`: the IC50 in experiment [2], in experiment [3], in [4] and in experiment [1] was greater than 20 µM in each case.
In the case of `CCCCn1c(/C=C/c2ccccc2Br)nc2ccccc2c1=O`, the IC50 in experiment [2], in experiment [3], in experiment [4] and in [1] was greater than 20 µM throughout.
With `COc1ccc(/C=C/c2nc3ccccc3c(=O)n2CCN(C)C)cc1OC`, the concentration for half-maximal inhibition (IC50) in experiment [2], in experiment [3], in [4] and in experiment [1] was greater than 20 µM each time.
As to `CN(C)CCCn1c(/C=C/c2ccc([N+](=O)[O-])cc2)nc2cc(Cl)ccc2c1=O`, the half-maximal inhibitory concentration (IC50) in [2] was found to be 7.41 µM; in experiment [3], 5.55 µM; in experiment [4] it was 8.28 µM; in experiment [1] it was 10.3 µM.
Regarding `COc1ccc(/C=C/c2nc3cc(OC)c(OC)cc3c(=O)n2CCCN(C)C)cc1OC`, the IC50 in [1] was greater than 20 µM.
As to `CN(C)CCn1c(/C=C/c2ccc3c(c2)OCO3)nc2ccccc2c1=O`, the IC50 in experiment [2], in experiment [3], in experiment [4] and in experiment [1] was greater than 20 µM in each case.
With `CN(C)CCCn1c(/C=C/c2ccccc2Br)nc2cc(Cl)ccc2c1=O`, the IC50 came out at 8.1 µM in [2], 7.49 µM in [3], 12.6 µM in experiment [4] and 13.1 µM in experiment [1].
The matching figures for `CN(C)CCCn1c(/C=C/c2ccc3c(c2)OCO3)nc2cc(Cl)ccc2c1=O`: greater than 20 µM, greater than 20 µM, greater than 20 µM and greater than 20 µM.
For `CCCCn1c(/C=C/c2cccc(O)c2)nc2ccccc2c1=O` the same measures were greater than 20 µM, greater than 20 µM, greater than 20 µM and greater than 20 µM.
For `CCCCn1c(/C=C/c2ccc(F)cc2)nc2ccccc2c1=O` the same measures were greater than 20 µM, greater than 20 µM, greater than 20 µM and greater than 20 µM.
As for `COc1cc2nc(/C=C/c3cccc([N+](=O)[O-])c3)n(CCCN(C)C)c(=O)c2cc1OC`, in experiment [1], the IC50 is greater than 20 µM.
On the same count and under the same terms, with `COc1cc2nc(/C=C/c3ccc([N+](=O)[O-])cc3)n(CCCN(C)C)c(=O)c2cc1OC` the figure was greater than 20 µM.
As to `CCCCn1c(/C=C/c2ccc(Cl)cc2Cl)nc2ccccc2c1=O`, the concentration for half-maximal inhibition (IC50) in experiment [2], in experiment [3], in experiment [4] and in experiment [1] was greater than 20 µM in each case.
In the case of `CN(C)CCCn1c(/C=C/c2ccc(F)cc2)nc2ccccc2c1=O`, the 50% inhibitory concentration (IC50) in [2], in experiment [3], in experiment [4] and in [1] was greater than 20 µM each time.
In the case of `CN(C)CCCn1c(/C=C/c2ccccc2Br)nc2ccccc2c1=O`, the IC50 in experiment [2] worked out at 5.06 µM; in experiment [3], 6.54 µM; in [4], 14.6 µM; in experiment [1] it was 8.41 µM.
For `CN(C)CCCn1c(/C=C/c2cccc([N+](=O)[O-])c2)nc2cc(Cl)ccc2c1=O` the same measures were 6.13 µM, 5.83 µM, 4.14 µM and 14 µM.
For `CN(C)CCCn1c(/C=C/c2ccc(Cl)cc2Cl)nc2cc(Cl)ccc2c1=O` the same measures were 8.58 µM, 13.3 µM, 5.75 µM and 12.9 µM.
For `CN(C)CCn1c(/C=C/c2ccccc2Br)nc2ccccc2c1=O` the same measures were greater than 20 µM, greater than 20 µM, greater than 20 µM and greater than 20 µM.
For the compound `COc1cc2nc(/C=C/c3ccccc3Br)n(CCCN(C)C)c(=O)c2cc1OC`, the concentration for half-maximal inhibition (IC50) in experiment [1] is greater than 20 µM.
In the case of `CN(C)CCn1c(/C=C/c2ccc(F)cc2)nc2ccccc2c1=O`, the IC50 in experiment [2], in [3], in experiment [4] and in experiment [1] was greater than 20 µM in each case.
For `CN(C)CCn1c(/C=C/c2cccc([N+](=O)[O-])c2)nc2ccccc2c1=O`, the IC50 in experiment [2], in experiment [3], in experiment [4] and in experiment [1] was greater than 20 µM throughout.
Turning to `CCCCn1c(/C=C/c2cccc([N+](=O)[O-])c2)nc2ccccc2c1=O`, the concentration for half-maximal inhibition (IC50) in experiment [2], in experiment [3], in experiment [4] and in [1] was greater than 20 µM throughout.
Consider `CN(C)CCn1c(/C=C/c2ccc(Cl)cc2Cl)nc2ccccc2c1=O`, for which the half-inhibitory concentration (IC50) in experiment [2], in experiment [3], in experiment [4] and in experiment [1] was greater than 20 µM in each case.
Turning to `CCCCn1c(/C=C/c2ccc(OC)c(OC)c2)nc2ccccc2c1=O`, the 50% inhibitory concentration (IC50) in experiment [2], in experiment [3], in [4] and in experiment [1] was greater than 20 µM in each case.
For `CN(C)CCn1c(/C=C/c2cccc(O)c2)nc2ccccc2c1=O`, the concentration for half-maximal inhibition (IC50) in experiment [2], in [3], in experiment [4] and in experiment [1] was greater than 20 µM each time.
On to `COc1cc2nc(/C=C/c3ccc(Cl)cc3Cl)n(CCCN(C)C)c(=O)c2cc1OC`, for which the IC50 in experiment [2] came to 6.45 µM; in experiment [3] it was 6.37 µM; in experiment [4] it was 5.92 µM; in experiment [1], 12.7 µM.
The matching figures for `COc1ccc(/C=C/c2nc3cc(Cl)ccc3c(=O)n2CCCN(C)C)cc1OC`: greater than 20 µM, greater than 20 µM, greater than 20 µM and greater than 20 µM.
For `CN(C)CCCn1c(/C=C/c2ccc(Cl)cc2Cl)nc2ccccc2c1=O`, the IC50 in [2] was determined as 4.2 µM; in [3], 5.86 µM; in experiment [4], 3.89 µM; in [1], 7.15 µM. Also, the Activity in experiment [5] came to 5.09%; in [6], 54.16%; in [7], 29.35%; in experiment [8], 11.4%; in experiment [9], 31.98%; in experiment [10], 34.55%. Also, the figures for the Activity in experiment [11] and in experiment [12] were 20.64% and 12.83%, respectively.
As for `CN(C)CCCn1c(/C=C/c2ccc(Cl)cc2)nc2cc(Cl)ccc2c1=O`, the IC50 in experiment [2] came out at 6.43 µM; in experiment [3], 7.72 µM; in experiment [4], 6.88 µM; in experiment [1], 14.1 µM.
For `CN(C)CCCn1c(/C=C/c2cccc(O)c2)nc2ccccc2c1=O` the same measures were 6.1 µM, greater than 20 µM, greater than 20 µM and greater than 20 µM.
The matching figures for `CN(C)CCn1c(/C=C/c2ccc(Cl)cc2)nc2ccccc2c1=O`: greater than 20 µM, greater than 20 µM, greater than 20 µM and greater than 20 µM.
`COc1cc2nc(/C=C/c3cccc(O)c3)n(CCCN(C)C)c(=O)c2cc1OC`: the IC50 in experiment [1] was greater than 20 µM.
Regarding `CN(C)CCCn1c(/C=C/c2ccc(Cl)cc2)nc2ccccc2c1=O`, the IC50 in experiment [2], in experiment [3], in experiment [4] and in experiment [1] was greater than 20 µM throughout.
In the case of `CN(C)CCCn1c(/C=C/c2cccc(O)c2)nc2cc(Cl)ccc2c1=O`, the IC50 was greater than 20 µM in experiment [2], 10.5 µM in experiment [3], greater than 20 µM in experiment [4] and greater than 20 µM in [1].
Turning to `CCCCn1c(/C=C/c2ccc([N+](=O)[O-])cc2)nc2ccccc2c1=O`, the IC50 in experiment [2], in [3], in experiment [4] and in [1] was greater than 20 µM in each case.
For the compound `CN(C)CCn1c(/C=C/c2ccc([N+](=O)[O-])cc2)nc2ccccc2c1=O`, the IC50 in [2], in [3], in experiment [4] and in experiment [1] was greater than 20 µM each time.
For `CN(C)CCCn1c(/C=C/c2ccc(F)cc2)nc2cc(Cl)ccc2c1=O`, the IC50 in experiment [2], in experiment [3], in [4] and in experiment [1] was greater than 20 µM each time.

A word on the IC50: it is the point on the concentration scale where inhibition reaches its midpoint.
